From PubChem
The list is not random: actives were taken first. Their share in the collection is about 3.9%.
TAAR1 antagonist – antagonists of human TAAR1. CHO RD-HGA16 TAAR1, Fluo-8 calcium fluorescence, antagonist. inhibition, % at 3 µM. 360,000 compounds, 1.5% hits. AID 624466;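 active = inhibition above a per-plate cutoff, the mean inhibition of test compounds on that plate plus 3 SD, cut at about 49% in these data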
Target sequence (Q96RJ0 whole entry, looked up): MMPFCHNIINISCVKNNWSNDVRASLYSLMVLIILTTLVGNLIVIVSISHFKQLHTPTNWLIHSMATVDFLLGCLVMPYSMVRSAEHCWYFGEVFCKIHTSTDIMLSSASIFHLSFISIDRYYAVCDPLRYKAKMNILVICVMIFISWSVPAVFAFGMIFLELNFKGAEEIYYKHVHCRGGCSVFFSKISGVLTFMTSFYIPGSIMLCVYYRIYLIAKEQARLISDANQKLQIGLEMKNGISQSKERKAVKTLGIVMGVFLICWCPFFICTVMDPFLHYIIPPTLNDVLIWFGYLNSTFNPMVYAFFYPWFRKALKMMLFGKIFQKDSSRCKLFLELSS
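test system = CHO RD-HGA16 cells bearing hTAAR1 | replication = singlicate | controls = DMSO-only wells and EC80 β-PEA-stimulated wells | reagent = EC80 β-phenethylamine stimulus | read-out basis = percent inhibition of PEA-evoked calcium signal, max/basal emission ratio | schedule = seeding 17-24 h prior, 75-min 37 °C, 30-min RT dye loading | signal = kinetic Fluo-8 calcium fluorescence measurement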
TAAR1 ag – human TAAR1 agonism. CHO RD-HGA16 TAAR1, Fluo-8 calcium fluorescence; vehicle wells 0%, saturating PEA agonist 100%. activation, % at 3 µM. 360,000 compounds, 0.99% hits;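 active = activation above the mean activation of all test compounds in the run plus 3 SD, cut at about 38% in these data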
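System: CHO RD-HGA16 cells carrying human TAAR1 plus Gα16; Incubation: 17-24 h seeding, 75 min 37 °C dye, 30 min RT; Measured by: Fluo-8 fluorescence, 5 s baseline then 140 s kinetic read; Control set: DMSO and PEA EC100; Replication: single well for each compound.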
CHO parental Ca – signal in parental CHO cells, OX1R antagonist counter-screen | parental CHO-K1, ATP-induced calcium, Fluo-8 fluorescence | inhibition, % at 5.6 µM | 330,000 compounds, 0.63% hits | AID 463079;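 active = inhibition above that plate's mean sample inhibition plus 3 SD, cut at about 26% in these data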
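Material – parental CHO cells · Reagent – ATP stimulus · Compound – single nominal dose of 5.6 µM per compound · Detection – Fluo-8 fluorescence · Read-out basis – percent inhibition of calcium signal · Controls – ATP-challenged DMSO wells low, unchallenged DMSO wells high · Repeats – no replicates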
OX1R antag-1 – blocks the human orexin 1 receptor. OX1R-expressing cells, FRET antagonist read-out. inhibition, % at 6.6 µM. 330,000 compounds, 1.8% hits; in the data active = inhibition mostly above about 38%, no sharp cut-off; inactive = mostly below about 40%
OX1R antag-2 – blocks the human orexin 1 receptor; CHO/OX1R cells, Fluo-8 calcium fluorescence, orexin A; inhibition, % at 5 µM; 330,000 compounds, 0.43% hits; AID 434989;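 active = inhibition above its plate's threshold, mean inhibition of all tested compounds on the plate plus 3 SD, cut at about 37% in these data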
TAAR1 ag conf – human TAAR1 agonism, confirmed; shares compounds with TAAR1 ag; CHO RD-HGA16 TAAR1, Fluo-8 calcium fluorescence; scaled: DMSO 0%, maximal phenethylamine 100%; activation, % at 3 µM; 2,400 compounds, 82% hits; AID 651783;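 active = activation above a cutoff set at the run's mean compound activation plus 3 SD, cut at about 39% in these data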
Ga16 ag counter – nonselective agonist in parental cells, TAAR1 agonist counter-screen; shares compounds with TAAR1 ag; CHO-Ga16 parental, Fluo-8 calcium fluorescence; normalized to maximal ATP response, DMSO zero; activation, % at 3 µM; 2,400 compounds, 50% hits; AID 651787;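 active = activation above the run cutoff, the mean activation over all tested wells plus 3 SD, cut at about 12% in these data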
TAAR1 desensitize – counter-screen for human TAAR1 agonists: agonists that desensitize TAAR1. 2,400 compounds, 46% hits. inhibition, % at 3 µM. CHO RD-HGA16 hTAAR1, Fluo-8 calcium, beta-PEA response inhibition. shares compounds with TAAR1 ag;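 active = inhibition above the run cutoff, the mean inhibition of all test compounds plus 3 SD, cut at about 49% in these data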;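 also: beta-PEA stimulus applied at its EC80; loss of beta-PEA calcium signal after compound pretreatment read as receptor desensitization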
Ga16 nonsel ant – counter-screen for TAAR1 agonists: nonselective Ga16 antagonists; shares compounds with TAAR1 ag; CHO-Ga16 ATP-induced calcium, Fluo-8 fluorescence; inhibition, % at 3 µM; 2,400 compounds, 39% hits;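 active = inhibition above the plate's mean compound inhibition plus 3 SD, computed per plate, cut at about 22% in these data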
Hits are given with their value; - = inactive; . = not tested or not shown.

SMILES	TAAR1 antagonist	TAAR1 ag	CHO parental Ca	OX1R antag-1	OX1R antag-2	TAAR1 ag conf	Ga16 ag counter	TAAR1 desensitize	Ga16 nonsel ant
Cc1cc(/C=C2/NC(=O)NC2=O)c(C)n1-c1sc2c(c1C#N)CCCC2	-	63	-	-	-	46	19	-	-
O=c1cnnc(Nc2ccc(F)cc2)[nH]1	-	46	-	-	-	57	-	-	-
O=C1[C@H]2[C@H](C=CC[C@H]2C(=O)N2CCN(c3ccccc3)CC2)CCN1Cc1ccc(Cl)c(Cl)c1	-	-	-	-	-	.	.	.	.
COCCOc1ccc(C(F)(F)F)cc1NC(=O)CN1C(=O)NC2(CCc3ccccc32)C1=O (stereo unspecified)	-	-	-	-	-	.	.	.	.
CN(CC(=O)Nc1cc(Cl)ccc1-n1cncn1)Cc1ccccc1N1CCOCC1	-	-	.	.	.	.	.	.	.
COc1cccc(C=NNc2nnc(NN=Cc3cccc(OC)c3OC)c3ccccc23)c1OC	-	-	.	.	.	.	.	.	.
COc1ccccc1/C=C/C(=O)NCC(=O)N/N=C/c1cccnc1	-	-	-	-	-	.	.	.	.
O=C(NCCc1ccccc1)c1ccc([N+](=O)[O-])cc1	-	56	-	-	-	97	-	57	-
CCOC(=O)c1c(NC(=O)CSc2nnc(C)s2)sc2c1CCCCC2	-	58	52	-	54	40	23	-	-
O=C(NCc1ccccc1)[C@@H]1CCCN1C(=O)[C@H]1CCCN1C(=O)c1ccc(F)cc1F	-	-	.	.	.	.	.	.	.
Cc1cc(C(=O)O)c2ccccc2n1	-	-	-	-	-	.	.	.	.
COC(=O)[C@]12CCCCC=C1N(Cc1ccc(Cl)cc1Cl)C(=O)[C@H](CC(=O)NCCc1ccccc1OC)C2	-	-	.	.	.	.	.	.	.
O=C(CN(C1CCCCC1)C1CCCCC1)N1CCc2ccccc2C1	98.8	95.7	-	-	-	106.5	21.2	105.4	29.5
COc1cccc(NC(=O)CCC2CCN(C(=O)c3scnc3C)CC2)c1	-	-	-	-	-	.	.	.	.
COc1ccccc1-n1c(SCC(N)=O)nnc1-c1ccc(S(=O)(=O)N2CCCCC2)cc1	-	52	-	-	-	-	-	-	24
CCCCCCn1c(=O)[nH]c2nc3cc(N)c(C)cc3nc2c1=O	72	118	.	.	.	105	85	-	49
COC(=O)c1sccc1NC(=O)c1ccc(C)o1	-	-	-	-	-	.	.	.	.
COc1cccc(NC(=O)Cn2c(=O)c3c(ncn3Cc3ccccc3)n(Cc3ccccc3)c2=O)c1	-	-	-	-	-	.	.	.	.
O=C(CSC(=S)N1CCCC1)NCCc1ccccc1	88	97	-	-	-	88	-	98	-
CC(C)C[C@H]1CN=C(Nc2ccccc2)N1CCC1CCCCC1	-	44.5	-	-	-	54.7	22.4	-	-
O=C(C(=O)N1CCC(CNS(=O)(=O)c2ccccc2OC(F)(F)F)CC1)c1cccs1	-	-	.	.	.	.	.	.	.
COc1cccc2c1-c1c(C(=O)O)cccc1C2=O	-	-	-	-	-	.	.	.	.
O=C(Cc1n[nH]c(=O)[nH]c1=O)N/N=C/c1ccccc1	-	66	-	-	-	74	-	55	-
c1cc2c(cc1C1CCCCC1)c1c3n2CCN=C3CCC1	-	66	-	-	-	59	24	-	-
CC1(C)COC(c2ccc(F)c([N+](=O)[O-])c2)=N1	-	-	-	-	-	.	.	.	.
O=C(NCCc1ccccc1)C(=O)NCC1OCCCN1S(=O)(=O)c1cccs1 (stereo unspecified)	-	68	-	-	-	97	16	74	-
Cc1cccc(C)c1-n1nnnc1C(c1cc2ccccc2o1)N1CCN(C/C=C/c2ccccc2)CC1 (stereo unspecified)	-	-	.	.	.	.	.	.	.
O=C(COc1ccc(Cl)cc1Cl)Nc1ccc(CN2CCCCC2)cc1	-	51	-	-	-	84	40	-	27
